From ChEMBL document CHEMBL2424622, “Development of amino-pyrimidine inhibitors of c-Jun N-terminal kinase (JNK): kinase profiling guided optimization of a 1,2,3-benzotriazole lead” (Bioorg Med Chem Lett, 2013)

How the values were obtained:
[1] = target: T1, Serine/threonine-protein kinase Nek5 (Homo sapiens) (UniProt Q6P3R8); experiment: Competitive binding affinity to NEK5 (unknown origin) at 10 uM in presence of ATP relative to control
T1 sequence (whole entry): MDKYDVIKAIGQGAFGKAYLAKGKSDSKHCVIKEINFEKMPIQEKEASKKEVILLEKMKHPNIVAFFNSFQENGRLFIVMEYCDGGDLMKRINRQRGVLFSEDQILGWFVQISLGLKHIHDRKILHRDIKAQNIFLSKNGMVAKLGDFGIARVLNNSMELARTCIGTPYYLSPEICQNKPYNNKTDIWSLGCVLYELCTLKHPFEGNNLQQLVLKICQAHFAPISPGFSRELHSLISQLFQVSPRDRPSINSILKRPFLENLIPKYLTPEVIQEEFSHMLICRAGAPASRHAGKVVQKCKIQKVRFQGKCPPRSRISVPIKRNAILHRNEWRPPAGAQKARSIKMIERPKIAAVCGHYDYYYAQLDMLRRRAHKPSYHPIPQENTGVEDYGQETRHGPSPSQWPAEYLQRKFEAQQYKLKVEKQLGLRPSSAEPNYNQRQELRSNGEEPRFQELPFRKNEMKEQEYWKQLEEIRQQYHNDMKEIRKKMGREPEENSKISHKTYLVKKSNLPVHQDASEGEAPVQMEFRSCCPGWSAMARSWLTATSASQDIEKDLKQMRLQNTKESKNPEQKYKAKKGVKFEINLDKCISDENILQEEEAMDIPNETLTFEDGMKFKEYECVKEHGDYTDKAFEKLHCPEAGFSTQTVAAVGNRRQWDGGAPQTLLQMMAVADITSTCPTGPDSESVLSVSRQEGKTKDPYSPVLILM

[2] = target: T2, Tyrosine-protein kinase Mer (Homo sapiens) (UniProt Q12866); experiment: Competitive binding affinity to MERTK (unknown origin) at 10 uM in presence of ATP relative to control
T2 sequence (whole entry): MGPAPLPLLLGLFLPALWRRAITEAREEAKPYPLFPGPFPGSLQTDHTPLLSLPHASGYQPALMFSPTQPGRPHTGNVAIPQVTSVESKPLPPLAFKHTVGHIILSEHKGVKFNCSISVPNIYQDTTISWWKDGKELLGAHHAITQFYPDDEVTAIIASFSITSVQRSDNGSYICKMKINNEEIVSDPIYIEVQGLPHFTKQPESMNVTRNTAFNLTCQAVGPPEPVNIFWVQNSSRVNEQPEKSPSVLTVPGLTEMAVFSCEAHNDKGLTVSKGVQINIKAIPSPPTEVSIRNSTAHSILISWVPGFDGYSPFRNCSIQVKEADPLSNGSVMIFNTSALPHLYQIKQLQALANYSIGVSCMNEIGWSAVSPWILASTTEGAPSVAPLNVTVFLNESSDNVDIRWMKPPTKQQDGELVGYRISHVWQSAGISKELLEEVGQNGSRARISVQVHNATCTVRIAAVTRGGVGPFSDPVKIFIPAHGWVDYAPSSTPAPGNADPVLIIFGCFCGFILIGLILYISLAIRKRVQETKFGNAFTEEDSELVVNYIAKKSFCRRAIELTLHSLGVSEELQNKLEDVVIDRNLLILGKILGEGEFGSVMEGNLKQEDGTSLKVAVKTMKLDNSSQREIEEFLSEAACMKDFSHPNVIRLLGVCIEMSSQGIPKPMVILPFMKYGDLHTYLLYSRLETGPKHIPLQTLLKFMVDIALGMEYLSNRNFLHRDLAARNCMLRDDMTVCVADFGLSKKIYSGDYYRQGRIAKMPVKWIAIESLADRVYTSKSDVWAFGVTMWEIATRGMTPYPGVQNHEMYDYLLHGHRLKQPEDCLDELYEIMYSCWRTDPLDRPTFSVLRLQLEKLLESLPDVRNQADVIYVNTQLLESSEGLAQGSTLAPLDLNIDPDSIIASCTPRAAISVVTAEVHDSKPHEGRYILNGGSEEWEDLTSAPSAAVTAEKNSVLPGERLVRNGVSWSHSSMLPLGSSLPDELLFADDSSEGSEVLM
Outline: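 In vitro ATP-site competition binding assay across a diverse panel of 128 kinases, with compound tested at a single concentration. Kinase selectivity scores (S15) were calculated from the panel profiles.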

[3] = target: T3, Tyrosine-protein kinase receptor TYRO3 (Homo sapiens) (UniProt Q06418); experiment: Competitive binding affinity to TYRO3 (unknown origin) at 10 uM in presence of ATP relative to control
T3 sequence (whole entry): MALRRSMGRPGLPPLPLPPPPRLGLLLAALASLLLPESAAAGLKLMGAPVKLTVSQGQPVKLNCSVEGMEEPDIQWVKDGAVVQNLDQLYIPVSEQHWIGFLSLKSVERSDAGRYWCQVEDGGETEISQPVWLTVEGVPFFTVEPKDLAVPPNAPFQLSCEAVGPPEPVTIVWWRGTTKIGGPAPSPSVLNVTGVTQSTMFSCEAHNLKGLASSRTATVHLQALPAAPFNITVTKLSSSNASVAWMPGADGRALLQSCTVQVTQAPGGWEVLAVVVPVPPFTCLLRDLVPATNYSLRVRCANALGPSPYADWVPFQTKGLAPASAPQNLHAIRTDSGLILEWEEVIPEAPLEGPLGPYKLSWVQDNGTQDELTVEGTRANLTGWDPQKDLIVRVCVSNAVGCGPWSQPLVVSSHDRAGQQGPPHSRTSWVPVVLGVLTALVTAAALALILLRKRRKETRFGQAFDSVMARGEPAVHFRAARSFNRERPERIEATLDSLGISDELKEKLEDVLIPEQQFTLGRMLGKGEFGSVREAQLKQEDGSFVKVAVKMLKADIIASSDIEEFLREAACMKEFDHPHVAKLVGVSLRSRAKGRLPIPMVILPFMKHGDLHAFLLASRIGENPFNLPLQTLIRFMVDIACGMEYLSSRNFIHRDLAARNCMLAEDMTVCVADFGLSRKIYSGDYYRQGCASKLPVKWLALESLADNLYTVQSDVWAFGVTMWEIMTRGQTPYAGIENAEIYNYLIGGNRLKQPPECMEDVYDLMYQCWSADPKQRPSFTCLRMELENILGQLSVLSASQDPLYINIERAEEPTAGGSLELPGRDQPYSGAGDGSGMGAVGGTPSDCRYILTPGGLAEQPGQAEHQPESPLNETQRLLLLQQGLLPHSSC

[4] = tested on: Mast/stem cell growth factor receptor Kit (Homo sapiens), P10721 [V559D,V654A]; experiment: Competitive binding affinity to KIT V559D/V654A double mutant (unknown origin) at 10 uM in presence of ATP relative to control
Outline: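 In vitro ATP-site competition binding assay, part of profiling against a diverse panel of 128 kinases. Each compound was tested at a single concentration of 10 µM. Kinome selectivity was summarized as S15 selectivity scores.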

Sequence of Mast/stem cell growth factor receptor Kit (Homo sapiens), P10721 [V559D,V654A] (P10721 whole entry V559D/V654A): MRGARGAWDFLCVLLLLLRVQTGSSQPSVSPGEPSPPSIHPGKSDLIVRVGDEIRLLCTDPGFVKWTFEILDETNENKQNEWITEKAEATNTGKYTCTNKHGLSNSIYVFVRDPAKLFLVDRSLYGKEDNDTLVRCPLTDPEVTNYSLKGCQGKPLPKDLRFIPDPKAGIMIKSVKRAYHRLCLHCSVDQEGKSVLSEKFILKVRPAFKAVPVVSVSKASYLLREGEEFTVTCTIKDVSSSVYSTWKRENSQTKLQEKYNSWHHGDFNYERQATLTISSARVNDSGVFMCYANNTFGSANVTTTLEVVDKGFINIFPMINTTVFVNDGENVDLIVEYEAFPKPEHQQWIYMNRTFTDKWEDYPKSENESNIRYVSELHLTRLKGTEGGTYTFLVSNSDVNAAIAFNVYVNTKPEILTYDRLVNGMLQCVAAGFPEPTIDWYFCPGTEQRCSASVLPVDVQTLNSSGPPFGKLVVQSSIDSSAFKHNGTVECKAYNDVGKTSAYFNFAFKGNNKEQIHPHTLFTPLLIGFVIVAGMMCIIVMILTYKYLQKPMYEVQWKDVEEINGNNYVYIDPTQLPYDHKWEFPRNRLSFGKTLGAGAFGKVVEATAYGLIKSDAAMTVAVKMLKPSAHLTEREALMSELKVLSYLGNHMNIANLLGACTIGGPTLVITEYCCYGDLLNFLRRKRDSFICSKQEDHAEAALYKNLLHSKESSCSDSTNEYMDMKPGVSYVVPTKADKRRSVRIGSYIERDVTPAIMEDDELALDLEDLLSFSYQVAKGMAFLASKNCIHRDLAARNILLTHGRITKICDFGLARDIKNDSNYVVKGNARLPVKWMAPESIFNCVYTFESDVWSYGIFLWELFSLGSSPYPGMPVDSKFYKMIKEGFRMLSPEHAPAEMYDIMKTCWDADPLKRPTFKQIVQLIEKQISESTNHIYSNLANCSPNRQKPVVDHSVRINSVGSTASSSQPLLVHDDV

| SMILES | inhibition [1] | inhibition [2] | inhibition [3] | inhibition [4] |
| --- | --- | --- | --- | --- |
| CS(=O)(=O)CCCOc1cccc2c1ccn2-c1ccnc(N[C@H]2CC[C@H](C(=O)N3CCC(O)CC3)CC2)n1 | > 85% |  |  |  |
| O[C@H]1CC[C@H](Nc2nccc(-n3ccc4ccccc43)n2)CC1 | < 50% | < 50% | < 50% | 64% |
| O[C@H]1CC[C@H](Nc2nccc(-n3nnc4ccccc43)n2)CC1 | 95% | < 50% | < 50% | 67% |
| O[C@H]1CC[C@H](Nc2nccc(-n3ncc4ccccc43)n2)CC1 | 71% | 92% | < 50% | 87% |
| O[C@H]1CC[C@H](Nc2nccc(-c3n[nH]c4ccccc34)n2)CC1 |  | 100% | < 50% | 82% |
